This note sets out measurements from ChEMBL document CHEMBL1255468 (Antimicrob Agents Chemother, 2010).

Activity calls are given as the source filed them. The calls are words filed in the database; no cut-off is given here. A value given as a limit tells only on which side of the number the result lay.

The test system of data set [1] is Trypanosoma cruzi. Briefly: Antitrypanosomal activity against Trypanosoma cruzi Y infected in mouse assessed as decrease in parasitemia in blood at 200 mg/kg, po upto 40 days post infection. The class given is functional. Put shortly: (§1)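 Male Swiss mice (6–8 weeks, 18–20 g), 8–10 per group, infected i.p. with 10^4 bloodstream trypomastigotes (Y strain). On dpi 5, a single 200 mg/kg oral gavage dose was given in water with 10% Tween-80. Parasitemia was counted daily from dpi 6 to 21 by the Pizzi-Brener method. Body weight was recorded weekly. Mortality was recorded daily, and cumulative mortality at 40 dpi and M50 were calculated.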

The subject of data set [2] is Trypanosoma cruzi. Briefly: Antitrypanosomal activity against Trypanosoma cruzi Y infected in mouse assessed as decrease in mouse mortality at 200 mg/kg, po upto 40 days post infection. Format: functional, organism-based. On the set-up: dose 200 mg/kg. Put shortly:
as §1

For data set [3], the system named is Trypanosoma cruzi. Kind of data set: Antitrypanosomal activity against Trypanosoma cruzi Y infected in mouse assessed as decrease in mouse mortality at 200 mg/kg, po after 20 days post infection. Format: functional, organism-based. On the set-up: dose 200 mg/kg. Put shortly:
as §1

Data set [4] concerns Trypanosoma cruzi. Briefly: Antitrypanosomal activity against Trypanosoma cruzi trypomastigotes assessed as increase in vesicles size near the flagellar pocket at 17 uM after 24 hrs by Transmission electron microscopy. Format: functional, organism-based. Put shortly: (§2)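 Y-strain bloodstream trypomastigotes (5 × 10^6/ml) were treated for 24 h, washed in PBS, and fixed in 2.5% glutaraldehyde in 0.1 M cacodylate (pH 7.2). They were postfixed with OsO4/ferricyanide/CaCl2, dehydrated in acetone, and embedded in epoxy. Ultrathin sections were stained with uranyl acetate and lead citrate and examined by transmission EM.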

In data set [5] the test system is Trypanosoma cruzi. Briefly: Antitrypanosomal activity against Trypanosoma cruzi trypomastigotes assessed as alteration in autophagosome-like structure formation at 17 uM after 24 hrs by Transmission electron microscopy. The class given is functional, organism-based. Put shortly: as §2
Data set [6] deals with Trypanosoma cruzi. Kind of data set: Antitrypanosomal activity against Trypanosoma cruzi trypomastigotes assessed as parasite body rounding at 17 uM after 24 hrs by scanning electron microscopy. Format: functional, organism-based. Put shortly: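 Trypomastigotes (5 × 10^6/ml) were treated for 24 h and adhered to poly-L-lysine coverslips. They were fixed in 2.5% glutaraldehyde in 0.1 M cacodylate (pH 7.2) for 40 min and postfixed for 30 min in 1% OsO4, 0.8% ferricyanide and 2.5 mM CaCl2. Samples were acetone-dehydrated, critical-point dried, gold-coated (20 nm) and examined by scanning EM.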

The test system of data set [7] is Trypanosoma cruzi. Briefly: Antitrypanosomal activity against Trypanosoma cruzi amastigotes infected in mouse peritoneal macrophages assessed as inhibition of infection at 30 uM after 1-4 days. The class given is functional, organism-based. Put shortly: (§3)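 Swiss mouse peritoneal macrophages (3 × 10^5/well) were plated for 24 h, then infected with Y-strain trypomastigotes (10:1) in DMEM with 10% FCS for 3 h. Free parasites were washed off, and compounds were added at 2.5–30 µM final for 1–4 days. Cells were fixed in Bouin's solution and stained with Giemsa. Percent infection and endocytic index (parasites/100 cells) were counted, and IC50 was derived. Three independent experiments.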

For data set [8], the system named is Trypanosoma cruzi. Briefly: Antitrypanosomal activity against Trypanosoma cruzi amastigotes infected in mouse peritoneal macrophages assessed as endocytic index at 30 uM after 1-4 days. Format: functional, organism-based. Put shortly:
as §3

Data set [9] relates to Trypanosoma cruzi. Kind of data set: Antitrypanosomal activity against Trypanosoma cruzi amastigotes infected in mouse embryo heart muscle cells assessed as endocytic index at 40 uM. The class given is functional, organism-based. Put shortly: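 Mouse embryo heart muscle cells (10^5/well) were plated on gelatin-coated coverslips and infected after 24 h with trypomastigotes at 10:1 parasite/host cell. After another 24 h, cultures were washed and exposed to compounds at 10–40 µM final. At intervals, cells were fixed in Bouin's solution and stained with Giemsa. Percent infection and endocytic index (parasites/100 cells) were counted, and IC50 was derived.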

Data set [10] is described as follows: Cytotoxicity against Swiss mouse peritoneal macrophages after 48 hrs by MTT assay. Format: cell-based, Peritoneal macrophage cell. The note with it: read-out: LC50. Put shortly:
(§4)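 Uninfected host cells were exposed to compounds at 37°C for 2 days, with compound stocks in DMSO. Cells were Swiss mouse peritoneal macrophages or primary mouse embryo heart muscle cells (18-day embryos, trypsin/collagenase dissociated, gelatin-coated coverslips, DMEM with horse and fetal calf sera, chicken embryo extract). Viability was read by MTT at 490 nm to give LC50.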

A short description of data set [11]: Cytotoxicity against swiss mouse HMC after 48 hrs by MTT assay. The following applies: read-out: LC50. Put shortly:
as §4
On the technique in general: Tetrazolium assays rely on reduction of a dye to a coloured formazan, in cell work by metabolically active cells.

Data set [12] concerns Mus musculus. Briefly: Toxicity in mouse assessed as body weight at 400 mg/kg, po after 4 days. The class given is organism-based. On the set-up: dose 400 mg/kg, route oral. The note with it: in vivo, 96 h. Put shortly: (§5)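 Uninfected male Swiss mice, 8–10 per group, received by gavage either a single 400 mg/kg dose or 10 doses of 100 mg/kg (vehicle water with 10% Tween-80). GOT, GPT and urea were measured directly in blood with the Reflotron system, and body weight was recorded. Single-dose toxicity was analyzed 4 days after treatment.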

In data set [13] the test system is Mus musculus. Briefly: Toxicity in mouse assessed as GOT level in blood at 400 mg/kg, po after 4 days. On the set-up: dose 400 mg/kg, route oral. Format: organism-based. The following applies: in vivo, 96 h. Put shortly:
as §5

Data set [14] has as its system Mus musculus. Kind of data set: Toxicity in mouse assessed as GPT level in blood at 400 mg/kg, po after 4 days. On the set-up: dose 400 mg/kg, route oral. The following applies: in vivo, 96 h. The class given is organism-based. Put shortly:
as §5

For data set [15], the system named is Mus musculus. Kind of data set: Toxicity in mouse assessed as urea level in blood at 400 mg/kg, po after 4 days. The class given is organism-based. On the set-up: dose 400 mg/kg, route oral. The note with it: in vivo, 96 h. Put shortly:
as §5

The test system of data set [16] is Trypanosoma cruzi. Kind of data set: Antitrypanosomal activity against Trypanosoma cruzi infected in mouse assessed as decrease in parasitemia in blood at 100 mg/kg, po after 6 days post infection. The class given is functional. Put shortly:
(§6)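 Male Swiss mice, 8–10 per group, infected i.p. with 10^4 bloodstream trypomastigotes. From dpi 6, mice received 10 consecutive daily gavage doses of 100 mg/kg in water with 10% Tween-80. Parasitemia was read daily on dpi 6–21 by the Pizzi-Brener method. Mortality was noted daily, and %CM at 40 dpi and M50 were calculated.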

Data set [17] relates to Trypanosoma cruzi. Briefly: Antitrypanosomal activity against Trypanosoma cruzi infected in mouse assessed as decrease in mortality rate at 100 mg/kg, po after 6 days post infection. Format: functional, organism-based. On the set-up: dose 100 mg/kg. Put shortly: as §6
Data set [18] has as its system Trypanosoma cruzi. Kind of data set: Antitrypanosomal activity against Trypanosoma cruzi infected in mouse assessed as reduction in inflammatory foci in cardiac muscle at 100 mg/kg, po after 6 days post infection. The class given is functional, organism-based. On the set-up: dose 100 mg/kg. The following applies: Muscle tissue. Put shortly:
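Infected mice were dosed by gavage at 100 mg/kg daily for 10 days from dpi 6. Two mice per group were euthanized at 14 dpi. Paraffin heart sections were stained with hematoxylin-eosin. Under a 40× objective, parasite nests and inflammatory foci (≥10 mononuclear cells) were counted per mm2 over 30 fields.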

Turning to `COc1ccc(/C=N\Nc2nnc(-c3ncc([N+](=O)[O-])n3C)s2)cc1O`, the result in [1] and in data set [2] was inactive.

In the case of `Cn1c([N+](=O)[O-])cnc1-c1nnc(N/N=C\c2ccc([N+](=O)[O-])cc2)s1`, the result in data set [1] was Active. The outcome in data set [3] was inactive.

For `Cn1c([N+](=O)[O-])cnc1-c1nnc(N/N=C\c2ccc(Br)cc2)s1`, the Activity in [1] was 60%; in data set [12], 25.2 g; in data set [13] it was 118 U/L; in data set [14], 27.9 U/L; in data set [15], 62.7 mg/dL. In addition, the result in data set [2], in data set [4], in data set [5], in data set [6], in [17] and in data set [18] was Active. The outcome in data set [7], in data set [8], in data set [9] and in data set [16] was inactive. In addition, the CC50 at 48 h in data set [10] was more than 60 µM; in data set [11], more than 120 µM.

With `Cn1c([N+](=O)[O-])cnc1-c1nnc(N/N=C\c2ccc(Cl)cc2)s1`, the result in [1] and in [2] was inactive.
